{"source": "ChEMBL document CHEMBL3272089", "about": "“Synthesis and antitumor activity of dihydro-5-azacytidine, a hydrolytically stable analogue of 5-azacytidine” (J Med Chem, 1977)", "key": {"L1210 [1]": {"system": "L1210", "experiment": "Cytotoxicity against mouse L1210 cells assessed as cessation of growth", "assay_type": "functional, cell-based"}, "L1210 [2]": {"system": "L1210", "experiment": "Cytotoxicity against mouse L1210 cells assessed as cessation of growth in presence of uridine", "assay_type": "functional, cell-based"}, "L1210 [3]": {"system": "L1210", "experiment": "Cytotoxicity against mouse L1210 cells assessed as cessation of growth in presence of cytidine", "assay_type": "functional, cell-based"}, "L1210 [4]": {"system": "L1210", "experiment": "Antitumor activity against mouse L1210 cells allografted in ip dosed mouse assessed as increase in life span at MNTD administered qd on day 1, 5 and 9 post tumor implantation relative to control", "assay_type": "functional", "method_in_brief": "(§1)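 L1210 implanted ip in mice. Compound given ip in 0.9% saline on the listed schedule across a dose-response range. % ILS reported at the highest nontoxic dose, or at the dose giving maximal ILS for active compounds. Test minus control body-weight change on day 5 at the highest nontoxic dose.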"}, "L1210 [5]": {"system": "L1210", "experiment": "Antitumor activity against mouse L1210 cells allografted in ip dosed mouse assessed as change in body weight at MNTD administered qd on day 1, 5 and 9 post tumor implantation measured on day 5 relative to control", "assay_type": "functional", "method_in_brief": "(§2)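 Doses were given ip in 0.9% saline after ip L1210 implantation, as a dose–response series. The reading is the difference in average body weight change (g) between test (T) and control (C) groups, measured on day 5 at the highest nontoxic dose tested.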"}, "L1210 [6]": {"system": "L1210", "experiment": "Antitumor activity against mouse L1210 cells allografted in ip dosed mouse assessed as increase in life span at MNTD administered qd from day 1 to day 9 post tumor implantation relative to control", "assay_type": "functional", "method_in_brief": "as §1"}, "L1210 [7]": {"system": "L1210", "experiment": "Antitumor activity against mouse L1210 cells allografted in ip dosed mouse assessed as change in body weight at MNTD administered qd from day 1 to day 9 post tumor implantation measured on day 5 relative to control", "assay_type": "functional", "method_in_brief": "as §2"}}, "note": "Activity calls are given as the source filed them. The calls are words filed in the database; no cut-off is given here."}
{"molecule": "NC1=NC(=O)N([C@@H]2O[C@H](CO)[C@@H](O)[C@H]2O)CN1", "note": "[listing 1 of 2 here]", "values": [{"measurement": "Activity", "setting": "L1210 [1]", "value": "Active"}, {"measurement": "Activity", "setting": "L1210 [2]", "value": "inactive"}, {"measurement": "Activity", "setting": "L1210 [3]", "value": "inactive"}]}
{"molecule": "Cl.NC1=NC(=O)NCN1", "values": [{"measurement": "ILS", "setting": "L1210 [4]", "value": 0, "unit": "%"}, {"measurement": "Activity", "setting": "L1210 [5]", "value": 1, "unit": "g"}]}
{"molecule": "NC1=NC(=O)N([C@@H]2O[C@H](CO)[C@@H](O)[C@H]2O)CN1", "note": "[listing 2 of 2 here]", "values": [{"measurement": "ILS", "setting": "L1210 [6]", "value": 86, "unit": "%"}, {"measurement": "Activity", "setting": "L1210 [7]", "value": -3.2, "unit": "g"}]}
{"molecule": "NC(N)=NC(=O)N[C@@H]1O[C@H](CO)[C@@H](O)[C@H]1O", "values": [{"measurement": "ILS", "setting": "L1210 [4]", "value": 0, "unit": "%"}, {"measurement": "Activity", "setting": "L1210 [5]", "value": -2.2, "unit": "g"}]}
{"molecule": "NC1=NC(=O)N([C@@H]2O[C@H](CO)[C@H]3O[B-]4(O[C@H]32)O[C@@H]2[C@H](O4)[C@@H](CO)O[C@H]2N2CNC(N)=NC2=O)CN1.[Na+]", "note": "(stereo partly specified)", "values": [{"measurement": "ILS", "setting": "L1210 [4]", "value": 80, "unit": "%"}, {"measurement": "Activity", "setting": "L1210 [5]", "value": -1.5, "unit": "g"}]}
